# In paper PMC3027307 (Biochemistry, 2010):
# Target: P450-SS9 (cytochrome P450 from Photobacterium profundum strain SS9) (Photobacterium profundum, UniProt Q6LGK6)
# Assay: absorbance
# Type: binding
# In short: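 Enzyme at 0.8-1.8 μM was titrated with fatty acids or derivatives, added from 30-140 mM acetone stocks, at 25 °C with stirring in 0.1 M Na-Hepes pH 7.4 with 0.5 mM EDTA. Absorbance spectra were PCA/SVD-resolved into high-spin, low-spin and P420 standards. Kd came from a tight-binding (square-root) equation fit.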
row,Kd [µM],SMILES
1,0.97 ± 0.42,CCCCCCCCCCCCCC(=O)O [myristic acid]
2,49.5 ± 30,CCCCCCCC/C=C\CCCCCCCC(=O)NCC(=O)O [oleoyl glycine]
3,24.3 ± 8.2,CCCCCCCCCCCCCCCC(=O)O [palmitic acid]

row,SMILES,Kd [µM]
1,CCCCC/C=C\C/C=C\C/C=C\C/C=C\CCCC(=O)O [arachidonic acid],19.2 ± 4.2
2,CCCCC/C=C\C/C=C\C/C=C\C/C=C\CCCC(=O)NCC(=O)O [arachidonoyl glycine],16.7 ± 0.1
